Not all results are given here.
Apaf1 activ: activates human Apaf-1 apoptosome | Apaf-1 apoptosome caspase-3 activation, DEVD-Rh110 fluorescence; stronger effect = lower value | activity change, negative = activation, % at 20 µM | actives 0.31% (n = 330,000) | AID 489031;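 active means activity change at or below -40% at 20 µM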
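Material: biochemical Apaf-1 apoptosome reconstitution; Medium: 20 mM HEPES buffer, pH 7.5, containing CHAPS and BSA; Reagent: dATP, cytochrome c, and (Z-DEVD)2-Rh110 caspase-3 substrate; Times: 30 min preincubation, 50 min reaction, room temperature; Signal: Rh110 fluorescence, excitation 480 nm, emission 540 nm; Measure: Caspase-3 activity via Apaf-1.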
Rh110 act interf: counter-screen for Apaf-1 activators: fluorescence interference; 980 tested, under 10 active; AID 504616; shares compounds with Apaf1 activ; Rh110 fluorescence interference, quenched caspase reaction, Ex480/Em540; fluorescence interference (activity change), % at 20 µM, hits read low;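 active means mean activity change at or below -40% when tested at 20 µM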
Apaf-1 act conf: confirmation of human Apaf-1 activators. AID 504617. activity change, negative = activation, % at 20 µM. reconstituted apoptosome caspase-3 activity, DEVD-Rh110 fluorescence; stronger effect = lower value. shares compounds with Apaf1 activ. actives 5% (n = 980);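 active means mean activity change at or below -40%, meaning activation of 40% or more, at 20 µM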
Of the large screens only hits and unclear results are named; the others gave an inactive call (follow-up assays come after a bar, where shown).

CCCn1nnc(NC(=O)c2ccc(-c3cccc(Cl)c3)o2)n1	Apaf1 activ -44 | Rh110 act interf inactive | Apaf-1 act conf inactive
Cc1cc(NC(=O)CCC(=O)N(CC(=O)NCC2CCCO2)Cc2ccc(F)cc2)no1 (centres undefined)	Apaf1 activ -45.3 | Rh110 act interf inactive | Apaf-1 act conf inactive
N=C1SC(c2ccccc2)C(=O)N1c1ncc(Cc2ccccc2Cl)s1 (centres undefined)	Apaf1 activ -171 | Rh110 act interf inactive | Apaf-1 act conf inactive
CC1(C(=O)O)Oc2cccnc2NC1=O (centres undefined)	Apaf1 activ -221 | Rh110 act interf inactive | Apaf-1 act conf inactive
Cc1cc(C)n2nc(N)c(N=Nc3ccccc3)c2n1	none
Cc1ccc(C)n1-c1nnc(N2CCC(C(=O)NCCCN3CC(C)CC(C)C3)CC2)s1 (centres undefined)	Apaf1 activ -402 | Rh110 act interf inactive | Apaf-1 act conf inactive
N#Cc1c(N)n(CCc2ccc(F)cc2)c2nc3ccccc3nc12	none
CCN1C(=O)CC(c2ccccc2)N(C2CCCC2)c2nc(Nc3ccc(C(=O)NC4CCN(C)CC4)cc3OC)ncc21 (centres undefined)	none
O=S(=O)(Nc1cc(Sc2ncn[nH]2)c(O)c2ccccc12)c1ccccc1	none
N#CCCN(C(=O)COC(=O)C12CC3CC(CC(O)(C3)C1)C2)c1ccc(F)cc1	none
O=C(NNc1cc(N2CCCC2)nc(N2CCCC2)n1)c1ccc([N+](=O)[O-])cc1	none
CN(C(=S)Nc1ccc(SC(F)F)cc1)c1ccc(O)cc1	none
Cc1c(C(=O)c2ccc(F)cc2F)c2ccccn2c1CCC#N	none
Cc1c(C(=O)Nc2ccncc2)sc2nc(-c3ccc(F)cc3)cn12	Apaf1 activ -43.8 | Rh110 act interf inactive | Apaf-1 act conf inactive
COc1ccc(CC(=O)Nc2ccc(-c3nc4cc(C)ccc4o3)c(O)c2)cc1OC	none
COc1ccccc1C(=O)NC(CCSC)C(=O)N1CCC(Cc2ccccc2)CC1 (centres undefined)	none
CC(C)NC[C@@H](O)c1ccc(O)c(O)c1	none
CC1(c2ccc(OC(F)F)cc2)NC(=O)N(CC(=O)Nc2ccc(N3CCCCC3)cc2)C1=O (centres undefined)	none
COc1ccc(C(=O)n2nc(-c3ccccc3)nc2N)cc1OC	Apaf1 activ -363 | Rh110 act interf inactive | Apaf-1 act conf inactive
COc1ccc(/C=N/Nc2cc(C)nc3ccc(OC)cc23)c(OC)c1	none
Cc1oc2c(c1C(=O)c1ccccc1)C(=O)C(=O)c1ccccc1-2	none
COc1ccc2cnn(-c3ccc(OC(F)(F)F)cc3)c(=O)c2c1OC	Apaf1 activ -49 | Rh110 act interf inactive | Apaf-1 act conf inactive
O=c1cccccc1NCc1ccccc1	none
Cc1cc2ccccc2n1CCNC(=O)C1CCCCC1	none
COc1ccc(C(=O)c2c(C(F)(F)F)oc3c2C(=O)c2ccccc2C3=O)cc1OC	none
CC(=O)Nc1ccc(C(=O)COC(=O)c2nc3nc(C)cc(C)n3n2)cc1	none
CCC1CCc2sc(C(=O)NCC(c3ccc(OC)cc3)N3CCCC3)cc2C1 (centres undefined)	none
CCOc1cc(C)c(S(=O)(=O)Nc2ccc(Cl)cn2)cc1C	Apaf1 activ -40 | Rh110 act interf inactive | Apaf-1 act conf inactive
S=c1[nH]nc(-c2ccncc2)n1/N=C/c1cn(-c2ccccc2)nc1-c1ccc(Cl)cc1	Apaf1 activ -59 | Rh110 act interf inactive | Apaf-1 act conf inactive
CN(CC(=O)Nc1ccc(Cl)cc1)C(=O)c1sccc1-c1ccccc1	none
COc1ccc(/C=N/NC(=O)CCn2cnc(-c3ccccc3)c2-c2ccccc2)cc1	none
Cc1cc(-c2nnc(CCC(=O)NC(C)(C)C34CC5CC(CC(C5)C3)C4)o2)no1	Apaf1 activ -55 | Rh110 act interf inactive | Apaf-1 act conf inactive
CN(CCC#N)C(=O)COC(=O)c1cc(Cl)cc(Cl)c1N	Apaf1 activ -63 | Rh110 act interf inactive | Apaf-1 act conf inactive
CC1=NN(c2ccc(C)cc2C)C(=O)C1C(c1cccc(O)c1)C1C(=O)N(c2ccc(C)cc2C)N=C1C (centres undefined)	none
CCOC12NC(=O)CC(=O)N1C(c1ccccc1)=CS2 (centres undefined)	Apaf1 activ -294 | Rh110 act interf inactive | Apaf-1 act conf inactive
S=C(Nc1cccnc1)Nc1cccc2cnccc12	none
CCc1ccc(S(=O)(=O)/N=C2\C=C(NS(=O)(=O)c3ccccc3)C(=O)c3ccccc32)cc1	none
O=C(Cc1cc(=O)[nH][nH]1)N/N=C/c1cccc(Cl)c1Cl	none
C[C@H](CCC(=O)O)[C@H]1CC[C@H]2[C@@H]3[C@H](O)C[C@@H]4C[C@H](O)CC[C@]4(C)[C@H]3C[C@H](O)[C@]12C	none
CC[C@H](C)Cc1cn([C@@H](CCCCN)C(=O)NCCCCCCCCCCC(=O)N2CCNCC2)nn1	none
COc1ccc(C(CC(=O)c2ccc(O)cc2)S(=O)(=O)c2ccc(C)cc2)cc1 (centres undefined)	Apaf1 activ -64 | Rh110 act interf inactive | Apaf-1 act conf inactive
CCCN(CC1CC1)c1nc(N)c2c(N)nc(OC)cc2c1C#N	none
O=C(c1ccc([N+](=O)[O-])o1)N(Cc1nnc(-c2ccccc2Cl)o1)C1CC1	none
C#CCOCCOCCOCCNc1nc(N2CCN(C(=O)CCCCCCCCCCNC(=O)[C@H](CCCCN)n3cc(C)nn3)CC2)nc(N2CCN(C(=O)CCCCCCCCCCNC(=O)[C@H](CCCN=C(N)N)n3cc(C[C@@H](C)CC)nn3)CC2)n1	none
O=C(COC(=O)c1cc(Cl)ccc1Cl)NCCN1C(=O)CSC1=O	none
O=C(Nc1ccncc1NC(=O)c1cccc([N+](=O)[O-])c1)c1cccc([N+](=O)[O-])c1	Apaf1 activ -40.3 | Rh110 act interf inactive | Apaf-1 act conf inactive
O=C(NCc1cccs1)c1cccnc1C(=O)O	Apaf1 activ -79 | Rh110 act interf inactive | Apaf-1 act conf inactive
COc1cc(/C=C2/C(=O)N(c3ccc(Br)cc3)N=C2C)cc(OC)c1OC	none
O=C1C(=O)c2ccccc2C(O)=C1CCCCl	none
Cc1cccc(N2CCN(C(=O)c3ccc4nc(-c5ccco5)c(-c5ccco5)nc4c3)CC2C)c1 (centres undefined)	none
O=C(c1cccs1)[C@@H]1[C@@H]2C(=O)N(Cc3ccc4c(c3)OCO4)C(=O)[C@@H]2C2c3ccccc3C=CN21 (some centres undefined)	none
COc1ccc(CN(C)C(=O)c2ccc(OCC(=O)Nc3cccc(C(F)(F)F)c3)c(OC)c2)c(OC)c1	none
Cc1coc2c1C(=O)C(=O)c1c-2ccc2c1CCCC2(C)C	none
CCC(C)N(C(=O)COC(=O)c1cc([N+](=O)[O-])ccc1N1CCOCC1)C1CCS(=O)(=O)C1 (centres undefined)	none
CCn1nc(C(=O)Nc2ccccc2C)c(Cl)c1Cl	Apaf1 activ -137.0 | Rh110 act interf inactive | Apaf-1 act conf inactive
COC(=O)c1c(C(C)=O)c(C)n(C)c1C	Apaf1 activ -343.1 | Rh110 act interf inactive | Apaf-1 act conf inactive
CC(=O)[C@H]1[C@H](c2cccc(Cl)c2)C(C#N)(C#N)[C@@H]2c3ccccc3C=CN21	none
Cc1cc(/C=N/n2cnnc2)c(C)n1-c1ccc(OCc2ccc(Cl)cc2Cl)cc1	none
Cn1c(=O)nc2n(Cc3ccccc3)c3ccccc3cc-2c1=O	Apaf1 activ -172.3 | Rh110 act interf inactive | Apaf-1 act conf inactive
CCOC(=O)C1=C(C)OC2(O)c3ccccc3C(=O)C12O (centres undefined)	none
CCCCCCSc1ccc(-c2nc3ccc(C)cn3c2NCc2ccccc2)cc1OC	none
COC(=O)C1=C(C)N(Cc2ccccc2)C(=NCc2cccc(Cl)c2)N[C@H]1c1ccccc1	none
CC(C)CCn1c(CN2CCOCC2)nc2c1c(=O)n(C)c(=O)n2C	Apaf1 activ -44 | Rh110 act interf inactive | Apaf-1 act conf inactive
COc1ccc(-c2cnc(OC(C)(C)C)nc2OC(C)(C)C)cc1OC	Apaf1 activ -264.5 | Rh110 act interf inactive | Apaf-1 act conf inactive
O=C(NC(=S)Nn1cnc2c(cnn2-c2ccccc2)c1=O)c1ccc(Oc2ccccc2)cc1	none
Cc1c(C=O)c(Cl)n(C)c(=O)c1C#N	none

Source: PubChem BioAssay (Sanford-Burnham Center for Chemical Genomics)
